# Experimental data collected from several papers.
# Compare with care: the assays were run in different laboratories.
# Target: Serine/threonine-protein kinase N1 (PKN1, Homo sapiens, UniProt Q16512)
SMILES,observed,method,tested at,remaining binding
CN(C)c1ncnc(-c2ccc3nc(Nc4cc(CN5CCN(C(=O)CC(F)(F)F)CC5)ccn4)[nH]c3c2)c1Cl,cell-free assay,competition with immobilised ligand,1 µM,100%
Cc1cnc(Nc2ccc(C(=O)N3CCC(N4CCCC4)CC3)cc2)nc1-c1cc2ccccc2s1,binding,competition with immobilised ligand,1 µM,1.2%
CN(C)c1ncc(F)c(-c2cnn3ncccc23)n1,binding,,1 µM,100%
COc1ccc2c(c1)O[C@@H](c1ccc(OC)c(OC)c1)C[C@H]2NC(=O)C1(c2ccc3c(c2)OC(F)(F)O3)CC1,cell-free assay,competition with immobilised ligand,1 µM,96%
O=C(NCCCN1CCOCC1)c1ccc(Nc2ncc(Cl)c(-c3ccc(Cl)s3)n2)cc1,binding,competition with immobilised ligand,1 µM,39%
CN(C)c1nccc(-c2cnc3ncccn23)n1,binding,,1 µM,100%
COc1cnc(Nc2cccc(S(N)(=O)=O)c2)nc1N1CCN(c2ccccc2)C(=O)C1,binding,competition with immobilised ligand,1 µM,98%
CN(C)c1nccc(-c2cnn3ncccc23)n1,binding,,1 µM,98%
CCc1ccccc1C(=O)Nc1n[nH]c2c(C)c(F)c(C3C(C#N)=C(C)N(C)C(C)=C3C#N)cc12,cell-free assay,competition with immobilised ligand,1 µM,100%
Cc1cnn2ncc(-c3ccnc(N(C)C)n3)c2c1,binding,,1 µM,99%
C[C@@H](c1ccc(-n2cnc3c(N)ncnc32)cc1)N1CCc2nn(C)c(Cc3ccccc3)c2C1=O,binding,competition with immobilised ligand,0.1 µM,98%
COc1ccnn2ncc(-c3ccnc(N(C)C)n3)c12,binding,,1 µM,74%
CNC(=O)[C@@H]1CC[C@@H](n2c(-c3ccc4cnccc4c3)nc3ccc(C(=O)NCc4cccc(C(N)=O)c4)cc32)C1,binding,competition with immobilised ligand,1 µM,92%
C[C@H](c1ccc(F)cc1)N(Cc1cccc(C(=O)O)c1)C(=O)c1cnc2ccccc2c1,cell-free assay,competition with immobilised ligand,1 µM,100%
c1cncc(-c2cccc(Nc3nccc(NC4CCCCC4)n3)c2)c1,binding,competition with immobilised ligand,10 µM,64%
O=C(c1ccc(Nc2ncc(Cl)c(-c3ccc(Cl)s3)n2)cc1)N1CCC(N2CCCC2)CC1,binding,competition with immobilised ligand,1 µM,25%
CNC(=O)Nc1ccc2c(c1)[C@@]1(CC2)OC(=O)N(CC(=O)N(Cc2ccc(F)cc2)[C@@H](C)C(F)(F)F)C1=O,cell-free assay,competition with immobilised ligand,1 µM,98%
N[C@@H]1CCN(c2nccc(-c3cnn4ncccc34)n2)C1,binding,,1 µM,93%
CCOCCn1cc(C(=O)Nc2ccc(-n3nc(-c4cccnc4)cc3C(F)(F)F)cn2)ccc1=O,cell-free assay,competition with immobilised ligand,1 µM,76%
O=C(Nc1c[nH]nc1C(=O)NC1CCNCC1)c1cc(F)cc(F)c1,binding,competition with immobilised ligand,1 µM,100%
O=C(Nc1cnc(Oc2ccc(F)cc2)nc1)N1CCc2ncccc2[C@@H]1c1ccc(F)cc1,cell-free assay,competition with immobilised ligand,1 µM,95%
CN(c1nccc(-c2cnn3ncccc23)n1)C1CC1,binding,,1 µM,100%
